According to ChEMBL document CHEMBL2040734, “Benzothiazoles: search for anticancer agents” (2012):

How the values were obtained:
Format in all cases: functional
[1] = system: PC-3; experiment: Growth inhibition of human PC3 cells after 48 hrs by sulforhodamine B assay; conditions: PC-3, 48 h; for CC50: read-out: LC50 (the source's name)
In short: (§1)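 Adherent NCI-60 lines were grown in RPMI 1640 with 5% FBS and 2 mM L-glutamine, plated at 5000–40,000 cells/well and preincubated 24 h. They were then exposed to five concentrations (0.01–100 µM, from a DMSO stock) for 48 h at 37 °C, 5% CO2. Cells were fixed with cold TCA (10% final, 60 min, 4 °C) and stained with 0.4% SRB. Dye was solubilized in 10 mM Tris base and A515 read. GI50 was derived from time-zero, control and treated absorbances.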

[2] = system: T47D; experiment: Cytotoxicity against human T47D cells assessed as cell growth at 10 uM after 48 hrs by sulforhodamine B assay; conditions: read-out: Activity
[3] = system: Malme-3M; experiment: Cytotoxicity against human MALME-3M cells assessed as cell growth at 1 uM after 48 hrs by sulforhodamine B assay; conditions: read-out: Activity
[4] = system: NCI-H322M; experiment: Cytotoxicity against human NCI-H322M cells assessed as cell growth at 100 uM after 48 hrs by sulforhodamine B assay; conditions: read-out: Activity
[5] = system: RXF 393; experiment: Cytotoxicity against human RXF393 cells assessed as cell growth at 0.1 uM after 48 hrs by sulforhodamine B assay; conditions: RXF 393, 48 h, read-out: Activity
[6] = system: HCC 2998; experiment: Cytotoxicity against human HCC2998 cells assessed as cell growth at 0.1 uM after 48 hrs by sulforhodamine B assay; conditions: HCC 2998, 48 h, read-out: Activity
In short: (§2)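 Five-dose NCI panel run at 0.01, 0.1, 1, 10 and 100 µM. Cells were in RPMI 1640 with 5% FBS and 2 mM L-glutamine, seeded at 5000–40,000 cells/well and pre-incubated 24 h. Drug was diluted from a DMSO stock into medium with 50 µg/ml gentamicin. Exposure was 48 h at 37 °C, 5% CO2. Cells were fixed with cold TCA and stained with 0.4% SRB, read at 515 nm. Percent growth came from time-zero, control and test absorbances.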

[7] = system: UACC-62; experiment: Cytotoxicity against human UACC62 cells assessed as cell growth at 10 uM after 48 hrs by sulforhodamine B assay; conditions: UACC-62, 48 h, read-out: Activity
[8] = system: SK-MEL-28; experiment: Cytotoxicity against human SK-MEL-28 cells assessed as cell growth at 10 uM after 48 hrs by sulforhodamine B assay; conditions: SK-MEL-28, 48 h, read-out: Activity
[9] = system: HCC 2998; experiment: Cytotoxicity against human HCC2998 cells assessed as cell growth at 0.01 uM after 48 hrs by sulforhodamine B assay; conditions: HCC 2998, 48 h, read-out: Activity; in short: as §2
[10] = system: PC-3; experiment: Cytotoxicity against human PC3 cells assessed as cell growth at 100 uM after 48 hrs by sulforhodamine B assay; conditions: PC-3, 48 h, read-out: Activity
[11] = system: SNB-19; experiment: Cytotoxicity against human SNB19 cells assessed as cell growth at 0.01 uM after 48 hrs by sulforhodamine B assay; conditions: SNB-19, 48 h, read-out: Activity
[12] = system: TK-10; experiment: Cytotoxicity against human TK10 cells assessed as cell growth at 10 uM after 48 hrs by sulforhodamine B assay; conditions: TK-10, 48 h, read-out: Activity
[13] = system: NCI-H460; experiment: Cytotoxicity against human NCI-H460 cells assessed as cell growth at 10 uM after 48 hrs by sulforhodamine B assay; conditions: NCI-H460, 48 h, read-out: Activity
[14] = system: CAKI-1; experiment: Cytotoxicity against human Caki1 cells assessed as cell growth at 10 '-5 M after 48 hrs by sulforhodamine B assay; conditions: CAKI-1, 48 h, read-out: Activity
In short: (§3)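 Primary NCI-60 single-dose screen at 10 µM. Cells were grown in RPMI 1640 with 5% FBS and 2 mM L-glutamine and plated 24 h before drug addition. Compound was solubilized in DMSO, then exposed for 48 h at 37 °C under 5% CO2. Cells were TCA-fixed and stained with SRB, and absorbance was read at 515 nm. Growth was expressed relative to time-zero and untreated controls.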

[15] = system: M14; experiment: Cytotoxicity against human M14 cells assessed as cell growth at 100 uM after 48 hrs by sulforhodamine B assay; conditions: M14, 48 h, read-out: Activity
[16] = system: MDA-MB-468; experiment: Cytotoxicity against human MDA-MB-468 cells assessed as cell growth at 0.1 uM after 48 hrs by sulforhodamine B assay; conditions: MDA-MB-468, 48 h, read-out: Activity
[17] = system: HOP-62; experiment: Cytotoxicity against human HOP62 cells assessed as cell growth at 10 uM after 48 hrs by sulforhodamine B assay; conditions: HOP-62, 48 h, read-out: Activity; in short: as §2
[18] = system: SN12C; experiment: Cytotoxicity against human SN12C cells assessed as cell growth at 100 uM after 48 hrs by sulforhodamine B assay; conditions: read-out: Activity
[19] = system: EKVX; experiment: Cytotoxicity against human EKVX cells assessed as cell growth at 100 uM after 48 hrs by sulforhodamine B assay; conditions: read-out: Activity; in short: as §2
[20] = system: UO-31; experiment: Cytotoxicity against human UO31 cells assessed as cell growth at 10 uM after 48 hrs by sulforhodamine B assay; conditions: UO-31, 48 h, read-out: Activity
[21] = system: SK-MEL-28; experiment: Growth inhibition of human SK-MEL-28 cells after 48 hrs by sulforhodamine B assay; conditions: SK-MEL-28, 48 h; in short: as §1
[22] = system: A498; experiment: Cytotoxicity against human A498 cells assessed as cell growth at 10 '-5 M after 48 hrs by sulforhodamine B assay; conditions: A498, 48 h, read-out: Activity; in short: as §3
[23] = system: OVCAR-4; experiment: Cytotoxicity against human OVCAR4 cells assessed as cell growth at 10 '-5 M after 48 hrs by sulforhodamine B assay; conditions: OVCAR-4, 48 h, read-out: Activity
[24] = system: SNB-19; experiment: Cytotoxicity against human SNB19 cells assessed as cell growth at 10 uM after 48 hrs by sulforhodamine B assay; conditions: SNB-19, 48 h, read-out: Activity
[25] = system: DU-145; experiment: Cytotoxicity against human DU145 cells assessed as cell growth at 1 uM after 48 hrs by sulforhodamine B assay; conditions: DU-145, 48 h, read-out: Activity
In short: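 NCI-60 five-dose screen. Cells were grown in RPMI 1640 with 5% FBS and 2 mM L-glutamine and preincubated 24 h. Compound (DMSO stock) was tested at 0.01, 0.1, 1, 10 and 100 µM for 48 h at 37 °C. Cells were fixed in situ with cold TCA (final 10%) and stained with 0.4% SRB. A515 was read, and percent growth was calculated against time-zero and control plates.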

[26] = Cytotoxicity against human Hs 578T cells assessed as cell growth at 0.1 uM after 48 hrs by sulforhodamine B assay; conditions: read-out: Activity; in short: as §2
[27] = system: 786-0; experiment: Growth inhibition of human 786-0 cells after 48 hrs by sulforhodamine B assay; conditions: 786-0, 48 h; for CC50: read-out: LC50 (the source's name)
In short: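 Cells were in RPMI 1640 with 5% FBS and pre-incubated 24 h. Read-out was TCA fixation, SRB staining and absorbance at 515 nm. GI50 was the concentration where [(Ti−Tz)/(C−Tz)]×100 = 50, taken from log concentration vs % growth curves. It is given as ">" the top concentration when not reached.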

Structure (SMILES) | TGI [1] | CC50 [1] | growth at 10 µM [2] | growth at 1 µM [3] | growth at 100 µM [4] | growth at 0.1 µM [5] | growth at 0.1 µM [6] | growth at 10 µM [7] | growth at 10 µM [8] | growth at 0.01 µM [9] | growth at 100 µM [10] | growth at 0.01 µM [11] | growth at 10 µM [12] | growth at 10 µM [13] | growth at 10 µM [14] | growth at 100 µM [15] | growth at 0.1 µM [16] | growth at 10 µM [17] | growth at 100 µM [18] | growth at 100 µM [19] | other results
Cc1ccc2nc(Nc3c(C)cccc3C)sc2c1 | > 100 µM | > 100 µM | 60% | 57% | 69% | 85% | 90% | 23% | 45% | 97% | 56% | 94% | 71% | 22% | 22.1% | 53% | 82% | 39% | 52% | 53% | growth at 10 µM [20]: 49%; LC50 [21]: > 100 µM; TGI [21]: > 100 µM; growth at 10 µM [22]: 38%; growth at 10 µM [23]: 63%; growth at 10 µM [24]: 47%; growth at 1 µM [25]: 94%; growth at 0.1 µM [26]: 97%; GI50 [27]: > 100 µM; TGI [27]: > 100 µM; CC50 [27]: > 100 µM
Clc1cccc(Cl)c1Nc1nc2cccc(Cl)c2s1 | 2.3 µM | 6.81 µM | -90% | 52% | -95% | 73% | 87% | -85% | -86% | 92% | -74% | 91% | -86% | -75% | -10.6% | -56% | 81% | -93% | -84% | -73% | GI50 [1]: 0.526 µM; growth at 10 µM [20]: -91%; GI50 [21]: 1.46 µM; LC50 [21]: 6.02 µM; TGI [21]: 2.96 µM; growth at 10 µM [22]: -53.6%; growth at 10 µM [23]: 6.72%; growth at 10 µM [24]: -74%; growth at 1 µM [25]: 75%; growth at 0.1 µM [26]: 81%; GI50 [27]: 1.03 µM; TGI [27]: 2.28 µM; CC50 [27]: 5.03 µM
